From paper PMC8245912 (Acta Pharmaceutica Sinica. B, 2020) come the findings set out here.

One data set addresses MDM2‒P53 (Homo sapiens, UniProt Q00987). In words: fluorescence polarization. The class given is binding. The conditions noted are these: for Ki: MDM2‒P53 Ki, FP binding assay, Table 1.
Another data set deals with A549 (lung cancer) cells. In words: CCK-8 antiproliferative assay, A549. It is filed as cell-based. The conditions noted are these: Homo sapiens. (In general: Tetrazolium assays rely on reduction of a dye to a coloured formazan, in cell work by metabolically active cells.)
The test system of data set [1] is HepG2 (liver cancer) cells. In words: CCK-8 antiproliferative assay, HepG2. The class given is cell-based. The conditions noted are these: Homo sapiens, HepG2, read-out: IC50 HepG2.
Data set [2] concerns HCT116 (colon cancer) cells. In words: CCK-8 antiproliferative assay, HCT116. It is filed as cell-based. The conditions noted are these: Homo sapiens, HCT-116, read-out: IC50 HCT116.
Data set [3] has as its system MCF-7 (breast cancer) cells. In words: CCK-8 antiproliferative assay, MCF-7. The conditions noted are these: Homo sapiens, MCF7, read-out: IC50 MCF-7. It is filed as cell-based.
The target of the next data set is MDM2 (Homo sapiens, UniProt Q00987). In words: Western blotting of MDM2 degradation in A549 cells. It is filed as cell-based. The note with it: for MDM2 degradation (result in words): Western blotting, Fig. 2B. In general terms: In western blotting, separated proteins are transferred to a membrane and probed.
The subject of a further data set is P53. In words: Western blotting of P53 expression in A549 cells. It is filed as cell-based, human.
Another data set deals with HCT116 (P53+) cells. In words: CCK-8 assay, P53-wild HCT116. The conditions noted are these: Homo sapiens, HCT-116, read-out: IC50 HCT116 (P53+). It is filed as cell-based.
The next data set deals with HCT116 (P53‒) cells. In words: CCK-8 assay, P53-deleted HCT116. The class given is cell-based. The note with it: Homo sapiens, HCT-116, read-out: IC50 HCT116 (P53‒).
The next data set deals with A549 cells. In words: apoptosis assay, flow cytometry with Annexin V/PI double staining. The class given is cell-based, human. The conditions noted are these: for apoptosis: 5.0 μmol/L, 24 h treatment. Background: Flow cytometry measures light scatter and fluorescence of single cells or particles in a stream.
Another data set relates to Caco-2 cells. It is filed as in vitro ADME.
The subject of the next data set is A549 xenograft. In words: in vivo A549 xenograft assay. Set-up: species or system mouse. The conditions noted are these: A549 xenograft nude mice, intraperitoneal 20 mg/kg twice-daily, 21 days. Summed up: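 Female BALB/c nude mice (6–7 weeks, 18–20 g) received 5.0 × 10^6 A549 cells subcutaneously in the flank. At mean tumour volume 100 mm3 they were randomised, 5 per group. Intraperitoneal dosing ran twice daily for 21 days; vehicle was normal saline. Calipers measured tumours every three days: V = A×B²/2, TGI = (1 − Vtreat/Vcontrol) × 100. Analysis used mean ± SEM and one-way ANOVA.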

The mark [4] stands for this setting: A549, 72 h, read-out: IC50 A549.

Where two headings read alike, the source gives them in different places. Peptide text beside a SMILES is read from it. * marks the point of attachment. Cbz = O=C(OCc1ccccc1)*

By Ki is commonly meant the equilibrium dissociation constant of an inhibitor or competing ligand from its target. Read a low Ki as tighter binding. Broadly, the IC50 is the point on the concentration scale where inhibition reaches its midpoint. As to `CCOc1cc(C(C)(C)C)ccc1C1=N[C@@H](c2ccc(Cl)cc2)[C@@H](c2ccc(Cl)cc2)N1C(=O)N1CCN(C(=O)CCCCCC(=O)N2CCN(C(=O)N3C(c4ccc(C(C)(C)C)cc4OCC)=N[C@@H](c4ccc(Cl)cc4)[C@H]3c3ccc(Cl)cc3)CC2)CC1` (relative stereo) [Compound 10a, 1,7-Bis(4-(2-(4-(tert-butyl)-2-ethoxyphenyl)-cis-4,5-bis(4-chlorophenyl)-4,5-dihydro-1H-imidazole-1-carbonyl)piperazin-1-yl) heptane-1,7-dione], on MDM2‒P53, the affinity, expressed as Ki, was 0.65 ± 0.17 µM. In addition, the IC50 in the data set with A549 (lung cancer) cells (setting [4]) came out at 2.1 ± 0.1 µM; in data set [1], 1.5 ± 0.05 µM; in data set [2] it was 2.5 ± 1 µM; in [3] it was 2.1 µM. The “MDM2 degradation (result in words)” value on MDM2 is reported as “no degradation”.

As to `CCOc1cc(C(C)(C)C)ccc1C1=N[C@@H](c2ccc(Cl)cc2)[C@@H](c2ccc(Cl)cc2)N1C(=O)N1CCN(C(=O)CCCCCCCC(=O)N2CCN(C(=O)N3C(c4ccc(C(C)(C)C)cc4OCC)=N[C@@H](c4ccc(Cl)cc4)[C@H]3c3ccc(Cl)cc3)CC2)CC1` (relative stereo) [Compound 10b, 1,9-Bis(4-(2-(4-(tert-butyl)-2-ethoxyphenyl)-cis-4,5-bis(4-chlorophenyl)-4,5-dihydro-1H-imidazole-1-carbonyl)piperazin-1-yl) nonane-1,9-dione], the Ki on MDM2‒P53 was determined as 1.6 ± 0.96 µM. Moreover, the IC50 with A549 (lung cancer) cells (setting [4]) came to 6.3 ± 1.2 µM; in data set [1], 3.8 µM; in data set [2], 5.7 ± 1.3 µM; in [3], 6.3 ± 1.1 µM.

Consider `CCOc1cc(C(C)(C)C)ccc1C1=N[C@@H](c2ccc(Cl)cc2)[C@@H](c2ccc(Cl)cc2)N1C(=O)N1CCN(C(=O)COCCOCC(=O)N2CCN(C(=O)N3C(c4ccc(C(C)(C)C)cc4OCC)=N[C@@H](c4ccc(Cl)cc4)[C@H]3c3ccc(Cl)cc3)CC2)CC1` (relative stereo) [Compound 10e, 2,2′-(Ethane-1,2-diylbis(oxy)) bis(1-(4-(2-(4-(tert-butyl)-2-ethoxyphenyl)-cis-4,5-bis(4-chlorophenyl)-4,5-dihydro-1H-imidazole-1-carbonyl)piperazin-1-yl)ethan-1-one)], for which, on MDM2‒P53, the affinity corresponds to a Ki of 1.5 ± 0.82 µM. The IC50 in the data set on A549 (lung cancer) cells (setting [4]) stood at 6.6 ± 1 µM; in [1], 4.6 ± 0.8 µM; in data set [2] it was 3.9 ± 0.7 µM; in data set [3] it was 7.4 ± 0.51 µM.

`CCOc1cc(C(C)(C)C)ccc1C1=N[C@@H](c2ccc(Cl)cc2)[C@@H](c2ccc(Cl)cc2)N1C(=O)N1CCN(C(=O)COCCOCCOCC(=O)N2CCN(C(=O)N3C(c4ccc(C(C)(C)C)cc4OCC)=N[C@@H](c4ccc(Cl)cc4)[C@H]3c3ccc(Cl)cc3)CC2)CC1` (relative stereo) [Compound 10f, 2,2′-((Oxybis(ethane-2,1-diyl))bis(oxy))bis(1-(4-(2-(4-(tert-butyl)-2-ethoxyphenyl)-cis-4,5-bis(4-chlorophenyl)-4,5-dihydro-1H-imidazole-1-carbonyl)piperazin-1-yl)ethan-1-one)] showed an inhibitory constant (Ki) on MDM2‒P53 of 0.22 ± 0.07 µM. Also, the IC50 with A549 (lung cancer) cells (setting [4]) was 1.3 µM; in [1] it was 1.2 ± 0.2 µM; in data set [2], 1.3 ± 0.1 µM; in [3], 4.7 ± 0.81 µM. For the same molecule, the “MDM2 degradation (result in words)” value on MDM2 was “dose-dependently induced MDM2 protein cleavage”. Also, in the data set with P53, the “P53 protein expression (result in words)” value is on record as “increased the P53 protein expression”.

Turning to `CCOc1cc(C(C)(C)C)ccc1C1=N[C@@H](c2ccc(Cl)cc2)[C@@H](c2ccc(Cl)cc2)N1C(=O)N1CCN(CC(=O)NCCOCCOCCOCCNC(=O)CN2CCN(C(=O)N3C(c4ccc(C(C)(C)C)cc4OCC)=N[C@@H](c4ccc(Cl)cc4)[C@H]3c3ccc(Cl)cc3)CC2=O)C(=O)C1` (relative stereo) [Compound 11a, N,N′-(((Oxybis(ethane-2,1-diyl))bis(oxy))bis(ethane-2,1-diyl))bis(2-(4-(2-(4-(tert-butyl)-2-ethoxyphenyl)-cis-4,5-bis(4-chlorophenyl)-4,5-dihydro-1H-imidazole-1-carbonyl)-2-oxopiperazin-1-yl)acetamide)], the “fold more potent MDM2‒P53 competitive binding than positive control 1” value at MDM2‒P53 (ratio of Ki vs compound 1) is on record as approximately 1.5 fold. The IC50 with A549 (lung cancer) cells (setting [4]) was 1 ± 0.1 µM; in the data set on A549 (lung cancer) cells (A549, read-out: IC50 A549), 1.4 ± 0.31 µM; in data set [1], 3.3 ± 0.31 µM; in data set [2], 1.9 ± 0.11 µM; in data set [3], 2.9 ± 0.6 µM; in the data set on HCT116 (P53+) cells, 1.9 ± 0.67 µM. Also, in the data set on HCT116 (P53‒) cells, the IC50 is more than 50 µM. Moreover, the MDM2 degradation on MDM2 (2 μmol/L, 24 h) was more than 95%. Besides, the “MDM2 degradation rescue by proteasome inhibitor MG132 (result in words)” value on MDM2 (Fig. 4F) is on record as “MG132 blocked the MDM2 degradation”. On MDM2, the “MDM2 degradation (result in words)” value is “dose-dependently induced MDM2 protein cleavage”. For the same molecule, on MDM2 (time course degradation, Fig. 4D), the “time at which depletion of MDM2 was observed” value is recorded as not above 2 h. Also, in the data set on P53, the “P53 protein expression (result in words)” value is recorded as “increased the P53 protein expression”. Further, the “apoptosis in combination with MG132” value with A549 cells (A549 cells, 5.0 μmol/L compound + MG132 0.2 μmol/L) was 15.81%. This molecule also displayed an apoptosis in the data set on A549 cells (A549 cells) of 23.49%. The “cellular permeability (result in words)” value with Caco-2 cells was “low permeability”.

In the case of `CCOc1cc(C(C)(C)C)ccc1C1=N[C@@H](c2ccc(Cl)cc2)[C@@H](c2ccc(Cl)cc2)N1C(=O)N1CCN(CC(=O)NCCOCCOCCNC(=O)CN2CCN(C(=O)N3C(c4ccc(C(C)(C)C)cc4OCC)=N[C@@H](c4ccc(Cl)cc4)[C@H]3c3ccc(Cl)cc3)CC2=O)C(=O)C1` (relative stereo) [Compound 11b, N,N′-((Ethane-1,2-diylbis(oxy))bis(ethane-2,1-diyl))bis(2-(4-(2-(4-(tert-butyl)-2-ethoxyphenyl)-cis-4,5-bis(4-chlorophenyl)-4,5-dihydro-1H-imidazole-1-carbonyl)-2-oxopiperazin-1-yl)acetamide)], affinity at MDM2‒P53 was put at a Ki of 1.8 ± 0.94 µM. For the same molecule, the IC50 with A549 (lung cancer) cells (setting [4]) was found to be 6.6 ± 1 µM; in [1] it was 7.3 ± 0.52 µM; in data set [2], 3.9 ± 1.6 µM; in data set [3], 4.9 ± 0.2 µM.

On to `CCOc1cc(C(C)(C)C)ccc1C1=N[C@@H](c2ccc(Cl)cc2)[C@@H](c2ccc(Cl)cc2)N1C(=O)N1CCN(CC(=O)NCCOCCNC(=O)CN2CCN(C(=O)N3C(c4ccc(C(C)(C)C)cc4OCC)=N[C@@H](c4ccc(Cl)cc4)[C@H]3c3ccc(Cl)cc3)CC2=O)C(=O)C1` (relative stereo) [Compound 11c, N,N′-(Oxybis(ethane-2,1-diyl))bis(2-(4-(2-(4-(tert-butyl)-2-ethoxyphenyl)-cis-4,5-bis(4-chlorophenyl)-4,5-dihydro-1H-imidazole-1-carbonyl)-2-oxopiperazin-1-yl)acetamide)], for which the Ki on MDM2‒P53 came to 12 ± 1.9 µM. Besides, the IC50 in the data set with A549 (lung cancer) cells (setting [4]) worked out at 9.3 ± 1.7 µM; in data set [1], 12 ± 3.7 µM; in [2], 7.4 ± 2.1 µM; in data set [3] it was 14 ± 3.7 µM.

As to `COc1ccc(C2=N[C@@H](c3ccc(Cl)cc3)[C@@H](c3ccc(Cl)cc3)N2C(=O)N2CCNC(=O)C2)c(OC(C)C)c1` [Compound 1, Nutlin-3, reference compound], the IC50 in the data set on A549 (lung cancer) cells (setting [4]) was determined as 7.9 ± 1.3 µM; in the data set with A549 (lung cancer) cells (A549, read-out: IC50 A549), 9.9 ± 1.3 µM; in data set [1], 8.9 ± 1 µM; in data set [2], 5 ± 0.9 µM; in [3], 9.7 ± 1 µM; with HCT116 (P53‒) cells, 19 ± 0.91 µM. For the same molecule, the “MDM2 degradation (result in words)” value at MDM2 is “did not induce the degradation of MDM2”. The same molecule had an apoptosis in the data set on A549 cells (A549 cells) of 10.94%. Also, the “tumor growth inhibition (TGI)” value with A549 xenograft is listed as 47.8%.

For the molecule `CC(C)C[C@@H](C=O)NC(=O)[C@H](CC(C)C)NC(=O)[C@H](CC(C)C)NC(=O)OCc1ccccc1` [MG132, reference compound] (Cbz-Leu-Leu-Leu-aldehyde), the “toxic effect on A549 cells (result in words)” value in the data set on A549 cells (0.2 μmol/L, incubation for 24 h) was “no toxic effect”.
